The list is not random: actives were taken first. Their share in the collection is about 1.7%.
STEP block: STEP phosphatase inhibitors, primary screen, biochemical, fluorescence intensity, uHTS | recombinant STEP, OMFP fluorogenic substrate | 360,000 compounds, 0.25% hits | inhibition, % at 20 µM;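 active = inhibition at 20 µM, scaled per plate between control wells, above about 37%, limit read from the data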;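 note: 0% = DMSO with enzyme and substrate and 100% = substrate only without enzyme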
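System: isolated STEP enzyme; schedule: 20 min enzyme reaction at room temperature, protected from light; medium: Bis-Tris buffer pH 6.0, 2.5 mM DTT, 0.005% Tween 20; signal: fluorescence, 480/540 nm; dosing: single compound dose of 20 µM, 1% DMSO final; also added: OMFP substrate, 25 µM final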
Scp1 inh: Scp-1 phosphatase inhibitors, primary screen, biochemical, colorimetric, uHTS; inhibition, % at 20 µM; 340,000 compounds, 0.88% hits; Recombinant Scp1, phosphopeptide, malachite green phosphate absorbance; Carboxy-terminal domain RNA polymerase II polypeptide A small phosphatase 1 (Homo …; AID 493091, 2011;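 active = inhibition above about 50% at 20 µM, limit read from the data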;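 note: plate controls were DMSO wells with enzyme for no effect and wells lacking enzyme for full effect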
Target sequence (Q9GZU7 76-261 limits assumed): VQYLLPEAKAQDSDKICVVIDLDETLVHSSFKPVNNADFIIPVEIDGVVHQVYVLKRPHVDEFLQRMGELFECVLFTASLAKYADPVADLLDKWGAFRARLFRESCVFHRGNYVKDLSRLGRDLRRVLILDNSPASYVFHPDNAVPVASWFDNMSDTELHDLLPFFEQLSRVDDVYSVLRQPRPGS
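Assay system: SCP-1 catalytic fragment, aa 76-261 | Buffer or medium: Tris acetate buffer pH 5.5 with MgCl2 and Tween-20 | Compound: One concentration, 20 µM, with 1.0% DMSO | Also added: Phospho 17-mer peptide substrate | Signal: Absorbance at 630 nm | Incubation: 45 min enzyme reaction at room temperature | Measure: % inhibition of SCP-1 phosphate liberation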
DNMT1 block: human DNMT1 methyltransferase inhibitors, primary screen, biochemical, molecular beacon, fluorescence, HinP1I cleavage, uHTS; DNA (cytosine-5)-methyltransferase 1 (Homo sapiens), P26358; inhibition (reported as % activation of signal), % at 10 µM; 360,000 compounds, 0.83% hits; AID 588458, 2011; in the data active = inhibition above about 50%
LMPTP inh: LMPTP phosphatase inhibitors, primary screen, biochemical, fluorescence intensity, uHTS; Low molecular weight phosphotyrosine protein phosphatase (Homo sapiens), P24666; 360,000 compounds, 0.22% hits; inhibition, % at 20 µM; recombinant LMPTP-A, OMFP fluorogenic substrate;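 active = compounds that cut the enzyme signal by at least half of the control window in the single-dose screen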;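 note: plate controls were DMSO wells with enzyme plus substrate for no effect and substrate without enzyme for full effect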
Target sequence (P24666 whole entry, looked up): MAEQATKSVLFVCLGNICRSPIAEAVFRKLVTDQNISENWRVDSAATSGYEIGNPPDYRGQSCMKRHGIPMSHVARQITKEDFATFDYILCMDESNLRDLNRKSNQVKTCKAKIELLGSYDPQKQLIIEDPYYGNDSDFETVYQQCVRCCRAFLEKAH
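Material: LMPTP-A; amount: 0.625 nM enzyme; doses: single 20 µM dose; times: reaction 50 min, room temperature, dark; technique: fluorescence intensity of OMFP turnover product; benchmarks: no-enzyme and uninhibited controls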
SUMO1 PPI mod: modulators of SUMO1 protein-protein interactions, primary screen, biochemical, uHTS. SUMO1 binding to a labelled peptide, TR-FRET, 1 h. 360,000 compounds, 0.33% hits. inhibition, % at 20 µM. AID 602429, 2012. Small ubiquitin-related modifier 1 (Homo sapiens), P63165; in the data active = inhibition above about 37%
Target sequence (P63165 whole entry, looked up): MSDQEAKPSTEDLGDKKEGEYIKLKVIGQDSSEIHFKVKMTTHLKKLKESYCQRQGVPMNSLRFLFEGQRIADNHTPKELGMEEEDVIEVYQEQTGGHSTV
Beacon interf DR: spectral interference with molecular beacon fluorescence, dose response, artefact control for DNMT1 inhibitor project, biochemical, fluorescent molecular beacon | shares compounds with DNMT1 block | spectral interference counter-screen | IC50, µM | 200 tested, under 10 active | AID 602382, 2012; call rule not given here
DNMT1 inh conf: DNMT1 methyltransferase inhibitor retest, confirmation, biochemical, molecular beacon, fluorescence, single concentration. shares compounds with DNMT1 block. DNMT1 molecular beacon HinP1I cleavage. inhibition, % at 10 µM. 2,300 compounds, 8% hits;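 active = average inhibition of at least 30% in the single-concentration confirmation test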
Beacon interf: shows spectral interference in the DNMT1 beacon assay | activation (fluorescence interference), % at 10 µM | 2,300 compounds, 1% hits | DNMT1 molecular beacon spectral interference counterscreen, fluorescence 485/520 | AID 602387 | shares compounds with DNMT1 block;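 active = activation of at least 30% at 10 µM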;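 note: DNMT1 catalytic domain with a HinP1I cleavage step and a FAM/dabcyl DNA beacon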
Numbers without * were called inactive; x = not tested or not shown.

SMILES	STEP block	Scp1 inh	DNMT1 block	LMPTP inh	SUMO1 PPI mod	DNMT1 inh conf	Beacon interf	others
COCCCn1c(=N)c(C(N)=S)cc2c(=O)n3cccc(C)c3nc21	7	-9	54*	6	22	4	1
COc1ccc(C(CNS(=O)(=O)c2ccc(NC(C)=O)c(OC)c2)N2CCCC2)cc1 (stereo unspecified)	-4	-5	0	-1	-2	x	x
COc1ccc(OC)c(S(=O)(=O)NCc2ccccn2)c1	-3	-6	1	0	-1	x	x
CCOC(=O)/C=C1\CC(C(=O)OCC)Oc2ccccc21 (stereo unspecified)	-2	1	4	-2	-7	x	x
CSc1nc(SCC(=O)NC(c2ccccc2)c2ccccc2)c2c3c(sc2n1)CN(C)CC3	10	0	63*	4	-12	2	-4
CN(C)C(CNC(=O)C1CCN(S(=O)(=O)c2ccccc2)CC1)c1ccccc1 (stereo unspecified)	20	12	88*	2	2	5	7
Cc1ccc(Cl)c(OCC(=O)NCC(c2cccs2)N2CCOCC2)c1 (stereo unspecified)	1	5	-1	0	1	x	x
O=C(Cc1cccc2ccccc12)NN1C(=O)CSC1=S	1	-9	-9	-2	11	x	x
COc1cc2oc(=O)cc(-c3ccc(-c4ccc(OC(F)(F)F)cc4)cc3)c2c(OC)c1OC	3	-8	61*	13	4	0	1
CCOc1cc(/C=C(\C#N)C(=O)Nc2cccc(C(=O)O)c2)cc(Br)c1OC(=O)c1ccc(OC)cc1	-5	-4	12	0	14	x	x
Nc1nc(-c2ccccc2)c(-c2ccc([N+](=O)[O-])cc2)s1	1	-1	-2	1	-18	x	x
Cc1ccc(OCc2ccoc2C(=O)O)cc1C	4	50	54*	0	4	4	-1
COc1ccc(C2=CC(=O)C[C@H](c3ccc(F)cc3)C2)cc1OC	0	-11	-5	1	-43	x	x
O=C(N/N=C/c1ccccc1)c1ccc(-c2ccccc2)cc1	-3	-2	2	-2	6	x	x
COc1ccc(CCn2c(C3CCCCC3)nc3c(c(=O)c4ccccc4n3C)c2=O)cc1OC	14	10	63*	24	41*	-2	2
Cc1cc(C)cc(C(=O)N/N=C/c2ccoc2)c1	8	27	14	1	-4	x	x
CCOC(=O)CC1C(=O)NCCN1C(=O)c1c(Cl)cccc1Cl (stereo unspecified)	1	-6	1	-1	-1	x	x
Cc1cc(C)cc(NC(=O)Cn2nnc(C(=O)NCCc3ccccc3)c2N)c1	0	-1	67*	41	6	1	-1
CCOc1ccc2oc(C(=O)Nc3nccs3)c(C)c2c1	2	-8	68*	3	1	3	4
Cc1ccccc1N(C)S(=O)(=O)c1nnc(NC(=O)c2ccco2)s1	1	27	54*	13	19	3	1
c1ccc2c(-c3nc4ccccc4[nH]3)cccc2c1	-1	x	0	0	4	x	x
COc1ccc(-c2ccc(CN3C(CC(C)C)C(=O)N(Cc4cn(CCC5OCCCO5)nn4)CCS3(=O)=O)cc2)cc1OC (stereo unspecified)	0	x	-11	0	1	x	x
Cc1cccc(Cl)c1OCCCn1ccnc1	1	-8	67*	0	-1	2	1
CCCCCC(=O)N1C[C@H](n2cc(-c3ccc(F)cc3)nn2)[C@@H](O)C[C@@H]1c1ccc(Cl)cc1	0	x	-4	4	1	x	x
CCNc1ccc(Br)cc(C(=O)/C=C/c2ccc3c(c2)OCO3)c1=O	4	6	89*	54*	22	1	1
SMILES	STEP block	Scp1 inh	DNMT1 block	LMPTP inh	SUMO1 PPI mod	DNMT1 inh conf	Beacon interf	others
C=CCn1c(SCC(=O)Nc2cc(C)on2)nc2ccccc21	4	x	7	-1	0	x	x
CC1CC(C(=O)Nc2ccccc2)C(=O)O1 (stereo unspecified)	2	-10	2	-1	5	x	x
Cc1[nH][nH]c(=O)c1C(c1ccc(-c2ccccc2C(=O)O)o1)c1c(C)[nH][nH]c1=O	11	42	75*	2	8	-2	-2
O=C(NCC1CCCO1)c1cccc(F)c1 (stereo unspecified)	-3	4	2	-2	1	x	x
COc1ccc(/C=C2\CCc3c2nc2ccccc2c3C(=O)O)cc1OC	4	15	4	1	13	x	x
COC(=O)c1cc(S(=O)(=O)N2CCN(c3cccc(OC)c3)CC2)cn1C	3	-6	-1	0	4	x	x
C[C@H](CO)N1C[C@H](C)[C@@H](CN(C)S(=O)(=O)c2ccccc2)OCc2cnnn2CCCC1=O	-1	x	5	0	2	x	x
CCOc1ncccc1C(=O)OCC(=O)N(CC(C)C)c1c(N)n(Cc2ccccc2)c(=O)[nH]c1=O	1	-5	1	0	3	x	x
Cc1nnc(-c2ccco2)c2cn(-c3cccc(Br)c3)nc12	-4	5	91*	14	6	3	-3
O=C(O)C1C=CCC(C(=O)O)C1 (stereo unspecified)	-2	x	98*	0	-2	3	5
Cc1cc2cc(CNC(=O)Nc3ccccc3)ccc2n1C	3	3	54*	6	-6	2	5
Cc1cc[n+](CC(=O)c2ccc(NC(=O)c3ccccc3)cc2)c2ccccc12	-1	2	53*	8	-23	2	1

Screens (PubChem BioAssay)
